Laboratory results published in ChEMBL document CHEMBL3120154, “2-[N-Alkyl(R-phenyl)-aminomethyl]-3-phenyl-7-trifluoromethylquinoxalines as anticancer agents inhibitors of folate enzymes” (Eur J Med Chem, 2014).

Experiments:
Format in all cases: functional
TK-10 [1] = assay: Cytotoxicity against human TK10 cells at 10^-7 M after 48 hrs by SRB assay; conditions: TK-10, 48 h, read-out: GI
SK-OV-3 = assay: Cytotoxicity against human SKOV3 cells at 10^-7 M after 48 hrs by SRB assay; conditions: SK-OV-3, 48 h, read-out: GI
SR = assay: Cytotoxicity against human SR cells at 10^-4 M after 48 hrs by SRB assay; conditions: read-out: GI
SK-MEL-28 [2] = assay: Cytotoxicity against human SK-MEL-28 cells at 10^-6 M after 48 hrs by SRB assay; conditions: SK-MEL-28, 48 h, read-out: GI
Method in brief: (§1)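 Second-stage screen in the 60-cell-line human tumor panel at NCI, over a 5-log range (100, 10, 1, 0.1, 0.01 micromolar). Cells were exposed to drug for 48 h and growth was estimated with a sulforhodamine B protein stain. The value is percent growth inhibition at each concentration.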

M14 = assay: Cytotoxicity against human M14 cells at 10^-6 M after 48 hrs by SRB assay; conditions: M14, 48 h, read-out: GI
Method in brief: (§2)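 Run in the NCI 60-cell-line screen after a three-line prescreen. Cells got a 48 h drug exposure; viability/growth was estimated with the sulforhodamine B protein assay. Growth inhibition (I%) was recorded at 100, 10, 1, 0.1 and 0.01 micromolar. Percent growth is relative to untreated control cells, and negative values indicate cell kill.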

SF-539 = assay: Cytotoxicity against human SF539 cells at 10^-6 M after 48 hrs by SRB assay; conditions: SF-539, 48 h, read-out: GI; method in brief: as §1
SF-295 = assay: Cytotoxicity against human SF295 cells at 10^-6 M after 48 hrs by SRB assay; conditions: SF-295, 48 h, read-out: GI; method in brief: as §1
SF-268 [3] = assay: Cytotoxicity against human SF268 cells at 10^-6 M after 48 hrs by SRB assay; conditions: SF-268, 48 h, read-out: GI; method in brief: as §1
T47D [4] = assay: Cytotoxicity against human T47D cells at 10^-6 M after 48 hrs by SRB assay; conditions: read-out: GI
MDA-MB-435 = assay: Cytotoxicity against human MDA-MB-435 cells at 10^-6 M after 48 hrs by SRB assay; conditions: MDA-MB-435, 48 h, read-out: GI; method in brief: as §2
MDA-MB-231 = assay: Cytotoxicity against human MDA-MB-231 cells at 10^-6 M after 48 hrs by SRB assay; conditions: MDA-MB-231, 48 h, read-out: GI; method in brief: as §2
DU-145 = assay: Cytotoxicity against human DU145 cells at 10^-6 M after 48 hrs by SRB assay; conditions: DU-145, 48 h, read-out: GI
Method in brief: (§3)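 Run by NCI on its 60-line human tumor cell panel, after a three-cell-line prescreen. Cells were exposed to drug for 48 h over a 5-log range: 100, 10, 1, 0.1 and 0.01 micromolar. Growth was estimated by sulforhodamine B (SRB) protein staining. Percent growth inhibition (I%) was recorded at each concentration relative to untreated control cells.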

TK-10 [5] = assay: Cytotoxicity against human TK10 cells at 10^-6 M after 48 hrs by SRB assay; conditions: TK-10, 48 h, read-out: GI
CAKI-1 = assay: Cytotoxicity against human Caki1 cells at 10^-6 M after 48 hrs by SRB assay; conditions: CAKI-1, 48 h, read-out: GI; method in brief: as §3
A498 = assay: Cytotoxicity against human A498 cells at 10^-6 M after 48 hrs by SRB assay; conditions: A498, 48 h, read-out: GI; method in brief: as §3
OVCAR-8 = assay: Cytotoxicity against human OVCAR8 cells at 10^-6 M after 48 hrs by SRB assay; conditions: OVCAR-8, 48 h, read-out: GI; method in brief: as §1
IGROV-1 [6] = assay: Cytotoxicity against human IGROV1 cells at 10^-6 M after 48 hrs by SRB assay; conditions: IGROV-1, 48 h, read-out: GI; method in brief: as §2
OVCAR-3 = assay: Cytotoxicity against human OVCAR3 cells at 10^-6 M after 48 hrs by SRB assay; conditions: OVCAR-3, 48 h, read-out: GI; method in brief: as §2
COLO 205 = assay: Cytotoxicity against human COLO205 cells at 10^-6 M after 48 hrs by SRB assay; conditions: COLO 205, 48 h, read-out: GI; method in brief: as §3
HOP-62 = assay: Cytotoxicity against human HOP62 cells at 10^-6 M after 48 hrs by SRB assay; conditions: HOP-62, 48 h, read-out: GI; method in brief: as §3
[7] = Cytotoxicity against human EKVX cells at 10^-6 M after 48 hrs by SRB assay; conditions: read-out: GI; method in brief: as §3
RPMI-8226 = assay: Cytotoxicity against human RPMI8226 cells at 10^-6 M after 48 hrs by SRB assay; conditions: RPMI-8226, 48 h, read-out: GI; method in brief: as §1
CCRF-CEM = assay: Cytotoxicity against human CCRF-CEM cells at 10^-6 M after 48 hrs by SRB assay; conditions: read-out: GI; method in brief: as §3
BT-549 = assay: Cytotoxicity against human BT549 cells at 10^-5 M after 48 hrs by SRB assay; conditions: BT-549, 48 h, read-out: GI; method in brief: as §3
T47D [8] = assay: Cytotoxicity against human T47D cells at 10^-5 M after 48 hrs by SRB assay; conditions: read-out: GI
786-0 = assay: Cytotoxicity against human 786-0 cells at 10^-5 M after 48 hrs by SRB assay; conditions: 786-0, 48 h, read-out: GI; method in brief: as §3
[9] = Cytotoxicity against human OVCAR5 cells at 10^-5 M after 48 hrs by SRB assay; conditions: OVCAR-5, 48 h, read-out: GI; method in brief: as §1
[10] = Cytotoxicity against human OVCAR4 cells at 10^-5 M after 48 hrs by SRB assay; conditions: OVCAR-4, 48 h, read-out: GI; method in brief: as §1
IGROV-1 [11] = assay: Cytotoxicity against human IGROV1 cells at 10^-5 M after 48 hrs by SRB assay; conditions: IGROV-1, 48 h, read-out: GI; method in brief: as §2
[12] = Cytotoxicity against human UACC257 cells at 10^-5 M after 48 hrs by SRB assay; conditions: UACC-257, 48 h, read-out: GI
SK-MEL-28 [13] = assay: Cytotoxicity against human SK-MEL-28 cells at 10^-5 M after 48 hrs by SRB assay; conditions: SK-MEL-28, 48 h, read-out: GI; method in brief: as §1
LOX IMVI = assay: Cytotoxicity against human LOXIMVI cells at 10^-5 M after 48 hrs by SRB assay; conditions: read-out: GI; method in brief: as §2
SNB-75 = assay: Cytotoxicity against human SNB75 cells at 10^-5 M after 48 hrs by SRB assay; conditions: SNB-75, 48 h, read-out: GI
SF-268 [14] = assay: Cytotoxicity against human SF268 cells at 10^-5 M after 48 hrs by SRB assay; conditions: SF-268, 48 h, read-out: GI; method in brief: as §1
NCI-H322M = assay: Cytotoxicity against human NCI-H322M cells at 10^-5 M after 48 hrs by SRB assay; conditions: read-out: GI; method in brief: as §2
NCI-H226 = assay: Cytotoxicity against human NCI-H226 cells at 10^-5 M after 48 hrs by SRB assay; conditions: NCI-H226, 48 h, read-out: GI; method in brief: as §2
A549 = assay: Cytotoxicity against human A549 cells at 10^-5 M after 48 hrs by SRB assay; conditions: A549, 48 h, read-out: GI; method in brief: as §3
MOLT-4 = assay: Cytotoxicity against human MOLT4 cells at 10^-5 M after 48 hrs by SRB assay; conditions: MOLT-4, 48 h, read-out: GI; method in brief: as §2

| SMILES | inhibition of growth at 1 µM (SK-MEL-28 [2]) [%] | inhibition of growth at 1 µM (M14) [%] | inhibition of growth at 1 µM (SF-539) [%] | inhibition of growth at 1 µM (SF-295) [%] | inhibition of growth at 1 µM (SF-268 [3]) [%] | inhibition of growth at 1 µM (T47D [4]) [%] | inhibition of growth at 1 µM (MDA-MB-435) [%] | inhibition of growth at 1 µM (MDA-MB-231) [%] | inhibition of growth at 1 µM (DU-145) [%] | inhibition of growth at 1 µM (TK-10 [5]) [%] | inhibition of growth at 1 µM (CAKI-1) [%] | inhibition of growth at 1 µM (A498) [%] | inhibition of growth at 1 µM (OVCAR-8) [%] | inhibition of growth at 1 µM (IGROV-1 [6]) [%] | inhibition of growth at 1 µM (OVCAR-3) [%] | inhibition of growth at 1 µM (COLO 205) [%] | inhibition of growth at 1 µM (HOP-62) [%] | inhibition of growth at 1 µM [7] [%] | inhibition of growth at 1 µM (RPMI-8226) [%] | inhibition of growth at 1 µM (CCRF-CEM) [%] | other results |
| --- | --- | --- | --- | --- | --- | --- | --- | --- | --- | --- | --- | --- | --- | --- | --- | --- | --- | --- | --- | --- | --- |
| CCN(Cc1nc2cc(C(F)(F)F)ccc2nc1-c1ccccc1)c1ccc(OC)c(OC)c1 | < 40 | < 40 | < 40 | < 40 | < 40 | < 40 | < 40 | < 40 | < 40 | < 40 | 19 | 26 | 45 | < 40 | 25 | < 40 | < 40 | < 40 | < 40 | < 40 | inhibition of growth at 0.1 µM (TK-10 [1]): < 40%; inhibition of growth at 0.1 µM (SK-OV-3): < 40%; inhibition of growth at 100 µM (SR): 145%; inhibition of growth at 10 µM (BT-549): 33%; inhibition of growth at 10 µM (T47D [8]): 24%; inhibition of growth at 10 µM (786-0): 15%; inhibition of growth at 10 µM [9]: < 40%; inhibition of growth at 10 µM [10]: < 40%; inhibition of growth at 10 µM (IGROV-1 [11]): 13%; inhibition of growth at 10 µM [12]: 146%; inhibition of growth at 10 µM (SK-MEL-28 [13]): < 40%; inhibition of growth at 10 µM (LOX IMVI): 23%; inhibition of growth at 10 µM (SNB-75): < 40%; inhibition of growth at 10 µM (SF-268 [14]): 15%; inhibition of growth at 10 µM (NCI-H322M): < 40%; inhibition of growth at 10 µM (NCI-H226): 32%; inhibition of growth at 10 µM (A549): 79%; inhibition of growth at 10 µM (MOLT-4): 44% |
| C#CCN(Cc1nc2cc(C(F)(F)F)ccc2nc1-c1ccccc1)c1ccc(C)cc1 | < 40 | 54 | < 40 | 56 | < 40 | 90 | 104 | < 40 | < 40 | < 40 | < 40 | < 40 | < 40 | < 40 | 62 | 108 | 56 | < 40 | < 40 | < 40 | inhibition of growth at 10 µM (BT-549): < 40%; inhibition of growth at 10 µM (T47D [8]): 78%; inhibition of growth at 10 µM (786-0): 70%; inhibition of growth at 10 µM [9]: 71%; inhibition of growth at 10 µM [10]: 63%; inhibition of growth at 10 µM (IGROV-1 [11]): 63%; inhibition of growth at 10 µM [12]: < 40%; inhibition of growth at 10 µM (SK-MEL-28 [13]): 71%; inhibition of growth at 10 µM (LOX IMVI): 54%; inhibition of growth at 10 µM (SNB-75): 118%; inhibition of growth at 10 µM (SF-268 [14]): 50%; inhibition of growth at 10 µM (NCI-H322M): 62%; inhibition of growth at 10 µM (NCI-H226): 91%; inhibition of growth at 10 µM (A549): 55%; inhibition of growth at 10 µM (MOLT-4): 88% |
